Laboratory results: ChEMBL document CHEMBL1139340, “Synthesis, radiosynthesis, and biological evaluation of carbon-11 and fluorine-18 labeled reboxetine analogues: potential positron emission tomography radioligands for in vivo imaging of the norepinephrine transporter” (J Med Chem, 2009)

Key:
Bone [1] = test: Biodistribution in Sprague-Dawley rat bone at 300 uCi, iv after 30 mins; format: ADME, organism-based, Bone element; conditions: in vivo, 0.5 h
Pancreas [2] = test: Biodistribution in Sprague-Dawley rat pancreas at 300 uCi, iv after 5 mins; format: ADME, organism-based; conditions: in vivo
[3] = Ratio of drug uptake in thalamus to caudate of anesthetized rhesus monkey at 15 to 20 mCi after 85 mins postinjection by microPET; format: ADME, organism-based, Macaca mulatta; conditions: in vivo
Procedure, shortened: (§1)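 Anesthetized adult male rhesus monkeys scanned on a microPET P4 after 15–20 mCi of the 11C radioligand; emission collected continuously for 125 min, binned, time-activity curves from manually drawn anatomical ROIs; regional uptake divided by caudate uptake (caudate as NET-poor reference) at 85 min postinjection, at baseline.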

Spleen [4] = test: Biodistribution in Sprague-Dawley rat spleen at 300 uCi, iv after 60 mins; format: ADME, organism-based; conditions: in vivo, 1 h
Spleen [5] = test: Biodistribution in Sprague-Dawley rat spleen at 300 uCi, iv after 5 mins; format: ADME, organism-based; conditions: in vivo
Bone [6] = test: Biodistribution in Sprague-Dawley rat bone at 300 uCi, iv after 15 mins; format: ADME, organism-based, Bone element; conditions: in vivo, 0.25 h
Lung [7] = test: Biodistribution in Sprague-Dawley rat lung at 300 uCi, iv after 15 mins; format: ADME, organism-based; conditions: in vivo, 0.25 h
Liver [8] = test: Biodistribution in Sprague-Dawley rat liver at 300 uCi, iv after 15 mins; format: ADME, organism-based; conditions: in vivo, 0.25 h
Blood [9] = test: Biodistribution in Sprague-Dawley rat blood at 300 uCi, iv after 5 mins; format: ADME, organism-based; conditions: in vivo
[10] = Ratio of drug uptake in pons to caudate of anesthetized rhesus monkey at 15 to 20 mCi after 85 mins postinjection by microPET; format: ADME, organism-based, Macaca mulatta; conditions: in vivo; procedure, shortened: as §1
Kidney [11] = test: Biodistribution in Sprague-Dawley rat kidney at 300 uCi, iv after 5 mins; format: ADME, organism-based; conditions: in vivo
[12] = Ratio of drug uptake in midbrain to caudate of anesthetized rhesus monkey at 15 to 20 mCi pretreated with 0.125 mg/kg desipramine by microPET; format: ADME, organism-based, Macaca mulatta; design: dose 0.125 mg/kg; conditions: in vivo
Procedure, shortened: (§2)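 Anesthetized adult male rhesus monkeys imaged on a microPET P4 system after injection of 15–20 mCi of the 11C-labeled radioligand. Desipramine was given 40 min before radiotracer injection. Emission data were collected continuously for 125 min and binned. ROIs were drawn manually on anatomical landmarks in the reconstructed images. The ratio of region-of-interest to caudate uptake was taken from time-activity curves at 85 min postinjection.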

[13] = Ratio of drug uptake in pons to caudate of awaken rhesus monkey at 15 to 20 mCi after by PET method; format: ADME, Macaca mulatta; conditions: in vivo
Procedure, shortened: (§3)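 Awake rhesus monkeys imaged on a high-resolution research tomograph (HRRT) for 120 min after radioligand injection; images coregistered with composite MRI to define regions; time-activity curves generated and highest ratio of regional uptake to caudate uptake taken.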

Bone [14] = test: Biodistribution in Sprague-Dawley rat bone at 300 uCi, iv after 5 mins; format: ADME, organism-based, Bone element; conditions: in vivo
[15] = Ratio of drug uptake in cerebellum to caudate of anesthetized rhesus monkey at 15 to 20 mCi pretreated with 0.125 mg/kg desipramine by microPET; format: ADME, organism-based, Macaca mulatta; design: dose 0.125 mg/kg; conditions: in vivo; procedure, shortened: as §2
Brain [16] = test: Biodistribution in Sprague-Dawley rat brain at 300 uCi, iv after 5 mins; format: ADME, organism-based; conditions: in vivo
Pancreas [17] = test: Biodistribution in Sprague-Dawley rat pancreas at 300 uCi, iv after 15 mins; format: ADME, organism-based; conditions: in vivo, 0.25 h
Lung [18] = test: Biodistribution in Sprague-Dawley rat lung at 300 uCi, iv after 60 mins; format: ADME, organism-based; conditions: in vivo, 1 h
Muscle tissue [19] = test: Biodistribution in Sprague-Dawley rat muscle at 300 uCi, iv after 60 mins; format: ADME, organism-based; conditions: in vivo, 1 h
Lung [20] = test: Biodistribution in Sprague-Dawley rat lung at 300 uCi, iv after 5 mins; format: ADME, organism-based; conditions: in vivo
Heart [21] = test: Biodistribution in Sprague-Dawley rat heart at 300 uCi, iv after 15 mins; format: ADME, organism-based; conditions: in vivo, 0.25 h
[22] = Ratio of drug uptake in thalamus to caudate of anesthetized rhesus monkey at 15 to 20 mCi pretreated with 0.125 mg/kg desipramine by microPET; format: ADME, organism-based, Macaca mulatta; design: dose 0.125 mg/kg; conditions: in vivo; procedure, shortened: as §2
Brain [23] = test: Biodistribution in Sprague-Dawley rat brain at 300 uCi, iv after 15 mins; format: ADME, organism-based; conditions: in vivo, 0.25 h
Heart [24] = test: Biodistribution in Sprague-Dawley rat heart at 300 uCi, iv after 5 mins; format: ADME, organism-based; conditions: in vivo
Muscle tissue [25] = test: Biodistribution in Sprague-Dawley rat muscle at 300 uCi, iv after 30 mins; format: ADME, organism-based; conditions: in vivo, 0.5 h
[26] = Ratio of drug uptake in midbrain to caudate of awaken rhesus monkey at 15 to 20 mCi after by PET method; format: ADME, Macaca mulatta; conditions: in vivo; procedure, shortened: as §3
[27] = Biodistribution in Sprague-Dawley rat testis at 300 uCi, iv after 30 mins; format: ADME, organism-based; conditions: in vivo, 0.5 h
[28] = Biodistribution in Sprague-Dawley rat testis at 300 uCi, iv after 5 mins; format: ADME, organism-based; conditions: in vivo
Muscle tissue [29] = test: Biodistribution in Sprague-Dawley rat muscle at 300 uCi, iv after 15 mins; format: ADME, organism-based; conditions: in vivo, 0.25 h
[30] = Ratio of drug uptake in midbrain to caudate of anesthetized rhesus monkey at 15 to 20 mCi after 85 mins postinjection by microPET; format: ADME, organism-based, Macaca mulatta; conditions: in vivo
Procedure, shortened: (§4)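 Anesthetized adult male rhesus monkeys given 15–20 mCi of the ¹¹C tracer, alone or after desipramine (0.125 or 0.25 mg/kg) 40 min beforehand. MicroPET emission collected continuously for 125 min and binned. ROIs drawn manually on anatomical landmarks to give time-activity curves. Region-to-caudate uptake ratio taken at 85 min postinjection.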

[31] = Ratio of drug uptake in pons to caudate of anesthetized rhesus monkey at 15 to 20 mCi pretreated with 0.125 mg/kg desipramine by microPET; format: ADME, organism-based, Macaca mulatta; design: dose 0.125 mg/kg; conditions: in vivo; procedure, shortened: as §2
Blood [32] = test: Biodistribution in Sprague-Dawley rat blood at 300 uCi, iv after 30 mins; format: ADME, organism-based; conditions: in vivo, 0.5 h
[33] = Ratio of drug uptake in thalamus to caudate of awaken rhesus monkey at 15 to 20 mCi after by PET method; format: ADME, Macaca mulatta; conditions: in vivo; procedure, shortened: as §3
Spleen [34] = test: Biodistribution in Sprague-Dawley rat spleen at 300 uCi, iv after 15 mins; format: ADME, organism-based; conditions: in vivo, 0.25 h
[35] = Ratio of drug uptake in cerebellum to caudate of anesthetized rhesus monkey at 15 to 20 mCi after 85 mins postinjection by microPET; format: ADME, organism-based, Macaca mulatta; conditions: in vivo; procedure, shortened: as §4
[36] = Ratio of drug uptake in cerebellum to caudate of awaken rhesus monkey at 15 to 20 mCi after by PET method; format: ADME, tissue-based, Macaca mulatta; conditions: in vivo
Procedure, shortened: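 Awake rhesus monkeys imaged on a high-resolution research tomograph for 120 min after injection of the ¹¹C tracer. Images coregistered with composite MRI to define regions of interest. Highest cerebellum-to-caudate uptake ratio read from the time-activity curves.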

Liver [37] = test: Biodistribution in Sprague-Dawley rat liver at 300 uCi, iv after 5 mins; format: ADME, organism-based; conditions: in vivo
Muscle tissue [38] = test: Biodistribution in Sprague-Dawley rat muscle at 300 uCi, iv after 5 mins; format: ADME, organism-based; conditions: in vivo
Kidney [39] = test: Biodistribution in Sprague-Dawley rat kidney at 300 uCi, iv after 15 mins; format: ADME, organism-based; conditions: in vivo, 0.25 h
Blood [40] = test: Biodistribution in Sprague-Dawley rat blood at 300 uCi, iv after 60 mins; format: ADME, organism-based; conditions: in vivo, 1 h
Liver [41] = test: Biodistribution in Sprague-Dawley rat liver at 300 uCi, iv after 30 mins; format: ADME, organism-based; conditions: in vivo, 0.5 h
Bone [42] = test: Biodistribution in Sprague-Dawley rat bone at 300 uCi, iv after 60 mins; format: ADME, organism-based, Bone element; conditions: in vivo, 1 h
Brain [43] = test: Biodistribution in Sprague-Dawley rat brain at 300 uCi, iv after 30 mins; format: ADME, organism-based; conditions: in vivo, 0.5 h
Liver [44] = test: Biodistribution in Sprague-Dawley rat liver at 300 uCi, iv after 60 mins; format: ADME, organism-based; conditions: in vivo, 1 h
Kidney [45] = test: Biodistribution in Sprague-Dawley rat kidney at 300 uCi, iv after 60 mins; format: ADME, organism-based; conditions: in vivo, 1 h
Lung [46] = test: Biodistribution in Sprague-Dawley rat lung at 300 uCi, iv after 30 mins; format: ADME, organism-based; conditions: in vivo, 0.5 h
Brain [47] = test: Biodistribution in Sprague-Dawley rat brain at 300 uCi, iv after 60 mins; format: ADME, organism-based; conditions: in vivo, 1 h
Heart [48] = test: Biodistribution in Sprague-Dawley rat heart at 300 uCi, iv after 30 mins; format: ADME, organism-based; conditions: in vivo, 0.5 h
Blood [49] = test: Biodistribution in Sprague-Dawley rat blood at 300 uCi, iv after 15 mins; format: ADME, organism-based; conditions: in vivo, 0.25 h
[50] = Biodistribution in Sprague-Dawley rat testis at 300 uCi, iv after 15 mins; format: ADME, organism-based; conditions: in vivo, 0.25 h
[51] = Biodistribution in Sprague-Dawley rat testis at 300 uCi, iv after 60 mins; format: ADME, organism-based; conditions: in vivo, 1 h
Kidney [52] = test: Biodistribution in Sprague-Dawley rat kidney at 300 uCi, iv after 30 mins; format: ADME, organism-based; conditions: in vivo, 0.5 h
Pancreas [53] = test: Biodistribution in Sprague-Dawley rat pancreas at 300 uCi, iv after 30 mins; format: ADME, organism-based; conditions: in vivo, 0.5 h
Pancreas [54] = test: Biodistribution in Sprague-Dawley rat pancreas at 300 uCi, iv after 60 mins; format: ADME, organism-based; conditions: in vivo, 1 h
Heart [55] = test: Biodistribution in Sprague-Dawley rat heart at 300 uCi, iv after 60 mins; format: ADME, organism-based; conditions: in vivo, 1 h
Spleen [56] = test: Biodistribution in Sprague-Dawley rat spleen at 300 uCi, iv after 30 mins; format: ADME, organism-based; conditions: in vivo, 0.5 h

Drug uptake (Bone [1]): 0.2 % ID/g | Drug uptake (Pancreas [2]): 1.59 % ID/g | Ratio [3]: 1.3 | Drug uptake (Spleen [4]): 0.49 % ID/g | Drug uptake (Spleen [5]): 3.5 % ID/g | Drug uptake (Bone [6]): 0.37 % ID/g | Drug uptake (Lung [7]): 6.92 % ID/g | Drug uptake (Liver [8]): 0.77 % ID/g | Drug uptake (Blood [9]): 0.13 % ID/g | Ratio [10]: 1.44 | Drug uptake (Kidney [11]): 2.66 % ID/g | Ratio [12]: 1.2 | Ratio [13]: 1.13 | Drug uptake (Bone [14]): 0.48 % ID/g | Ratio [15]: 1.04 | Drug uptake (Brain [16]): 0.9 % ID/g | Drug uptake (Pancreas [17]): 0.83 | Drug uptake (Lung [18]): 1.98 % ID/g | Drug uptake (Muscle tissue [19]): 0.22 % ID/g | Drug uptake (Lung [20]): 15.3 % ID/g | Drug uptake (Heart [21]): 1.49 % ID/g | Ratio [22]: 1.1 | Drug uptake (Brain [23]): 0.72 % ID/g | Drug uptake (Heart [24]): 3.43 % ID/g | Drug uptake (Muscle tissue [25]): 0.22 % ID/g | Ratio [26]: 1.2 | Drug uptake [27]: 0.19 % ID/g | Drug uptake [28]: 0.18 % ID/g | Drug uptake (Muscle tissue [29]): 0.22 % ID/g | Ratio [30]: 1.43 | Ratio [31]: 1.13 | Drug uptake (Blood [32]): 0.05 % ID/g | Ratio [33]: 1.25 | Drug uptake (Spleen [34]): 1.79 % ID/g | Ratio [35]: 1.25 | Ratio [36]: 0.93 | Drug uptake (Liver [37]): 0.28 % ID/g | Drug uptake (Muscle tissue [38]): 0.25 % ID/g | Drug uptake (Kidney [39]): 0.85 % ID/g | Drug uptake (Blood [40]): 0.04 % ID/g | Drug uptake (Liver [41]): 0.46 % ID/g | Drug uptake (Bone [42]): 0.17 % ID/g | Drug uptake (Brain [43]): 0.55 % ID/g | Drug uptake (Liver [44]): 0.29 % ID/g | Drug uptake (Kidney [45]): 0.31 % ID/g | Drug uptake (Lung [46]): 3.63 % ID/g | Drug uptake (Brain [47]): 0.25 % ID/g | Drug uptake (Heart [48]): 1.07 % ID/g | Drug uptake (Blood [49]): 0.05 % ID/g | Drug uptake [50]: 0.18 % ID/g | Drug uptake [51]: 0.15 % ID/g | Drug uptake (Kidney [52]): 0.56 % ID/g | Drug uptake (Pancreas [53]): 0.77 % ID/g | Drug uptake (Pancreas [54]): 0.63 % ID/g | Drug uptake (Heart [55]): 0.62 % ID/g | Drug uptake (Spleen [56]): 1.13 % ID/g
Structure (SMILES): [11CH3]c1ccccc1O[C@@H](c1ccccc1)[C@@H]1CNCCO1
